Source: ChEMBL document CHEMBL5614377, “Structure-based mapping of the histone-binding pocket of KDM4D using functionalized tetrazole and pyridine core compounds” (Eur J Med Chem, 2024)

Tests used:
[1] = target: T1, Lysine-specific demethylase 4D (Homo sapiens) (UniProt Q6B0I6); test: Binding affinity to N-terminal His-6-tagged human KDM4D catalytic domain (1 to 342 residues) assessed as change in entropy by isothermal titration calorimetry analysis
T1 sequence (whole entry): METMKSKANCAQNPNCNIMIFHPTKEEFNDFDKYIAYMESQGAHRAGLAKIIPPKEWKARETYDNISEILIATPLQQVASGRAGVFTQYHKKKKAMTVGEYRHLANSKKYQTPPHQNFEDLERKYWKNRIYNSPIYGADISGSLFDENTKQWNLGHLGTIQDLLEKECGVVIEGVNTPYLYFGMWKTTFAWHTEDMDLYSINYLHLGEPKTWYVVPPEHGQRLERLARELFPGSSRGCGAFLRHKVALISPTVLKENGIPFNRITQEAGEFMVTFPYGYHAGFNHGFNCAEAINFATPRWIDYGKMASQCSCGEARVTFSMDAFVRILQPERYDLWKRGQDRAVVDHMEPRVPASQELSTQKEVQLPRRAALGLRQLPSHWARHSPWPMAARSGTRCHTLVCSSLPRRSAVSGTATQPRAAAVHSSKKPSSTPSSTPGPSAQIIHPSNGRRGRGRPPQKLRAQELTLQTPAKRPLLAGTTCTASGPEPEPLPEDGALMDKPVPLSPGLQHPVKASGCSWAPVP
Method in brief: (§1)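 Human KDM4D catalytic domain (residues 1–342) expressed with N-terminal His6-tag, purified by metal affinity chromatography; tag removed by TEV protease for affinity tests, then size-exclusion. Protein concentration measured by A280. ITC at 20 °C in 10 mM HEPES pH 7.5, 0.5 M NaCl, 5% glycerol, 1 mM TCEP. Ligands diluted from DMSO stocks to 0.4–1% final DMSO, with protein DMSO-matched. Ligand titrated into protein in the cell in 13 or 19 injections of 2–3 μL, 180 s spacing, 5 s filter. Two or three runs per ligand. Thermodynamic parameters obtained by baseline adjustment, peak integration, heat normalization per mole of ligand, and fitting.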

[2] = target: T2, Lysine-specific demethylase 4D (Homo sapiens, UniProt Q6B0I6); test: Binding affinity to N-terminal His-6-tagged human KDM4D catalytic domain (1 to 342 residues) assessed as dissociation constant by isothermal titration calorimetry analysis; method in brief: as §1
T2 sequence (Q6B0I6 whole entry): T1 sequence (whole entry)

[3] = target: T1, Lysine-specific demethylase 4D (Homo sapiens); test: Binding affinity to N-terminal His-6-tagged human KDM4D catalytic domain (1 to 342 residues) assessed as change in gibbs free energy by isothermal titration calorimetry analysis; method in brief: as §1
[4] = target: T1, Lysine-specific demethylase 4D (Homo sapiens); test: Binding affinity to N-terminal His-6-tagged human KDM4D catalytic domain (1 to 342 residues) assessed as change in enthalpy by isothermal titration calorimetry analysis; method in brief: as §1

-TdeltaS [1] | Kd [2] | deltaG [3] | deltaH [4] | Structure (SMILES)
-12.9 kcal/mol | 509 µM | -4.42 kcal/mol | 8.5 kcal/mol | NNC(=O)[C@H](NC(=O)CCCCc1ccccc1)c1nnn[nH]1
-4.05 kcal/mol | 55.9 µM | -5.7 kcal/mol | -1.65 kcal/mol | O=C(O)c1ccnc(NCCCO)c1
-13.7 kcal/mol | 0.55 µM | -8.4 kcal/mol | 5.3 kcal/mol | O=C(NO)c1cc(-c2nnn[nH]2)ccn1
-1.35 kcal/mol | 35.5 µM | -5.97 kcal/mol | -4.6 kcal/mol | CS(=O)(=O)NCCNc1cc(C(=O)O)ccn1
